# Measurements: ChEMBL document CHEMBL4020721 (Eur J Med Chem, 2017)
# Experiments:
# CYP2C19 = CYP2C19 (Homo sapiens, UniProt P33261); test: Reversible inhibition of CYP2C19 in human liver microsomes at 10 uM after 20 mins in presence of NADPH by LC-MS/MS analysis; format: ADME; conditions: liver microsomes
# NCI-H1993 = test: Growth inhibition of human NCI-H1993 cells after 72 hrs by CCK-8 assay; format: functional, cell-based
# SNU-5 = test: Growth inhibition of human SNU5 cells after 72 hrs by CCK-8 assay; format: functional, cell-based
# [1] = Intrinsic clearance in human liver microsomes assessed per mg protein at 1 uM preincubated for 5 mins followed by NADPH addition measured after 5 to 30 mins by LC-MS/MS analysis; format: ADME, microsome; conditions: read-out: CLH
# Procedure, shortened: (§1)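 Microsomes (0.5 mg/ml) with 1 µM compound were preincubated 5 min at 37°C in 100 mM phosphate buffer pH 7.4, then started with 1 mM NADPH. Samples were taken at 0, 5, 10 and 30 min, quenched with acetonitrile/tinidazole and run by LC-MS/MS. CLint = k / microsomal protein concentration. Midazolam was the positive control.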
# [2] = Intrinsic clearance in rat liver microsomes assessed per mg protein at 1 uM preincubated for 5 mins followed by NADPH addition measured after 5 to 30 mins by LC-MS/MS analysis; format: ADME, microsome; conditions: read-out: CLH; procedure, shortened: as §1
# [3] = Drug recovery in human liver microsomes at 1 uM measured after 30 mins by LC-MS/MS analysis; format: ADME, microsome; conditions: liver microsomes, read-out: Drug recovery
# Procedure, shortened: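 Liver microsomes (0.5 mg/ml) were incubated with 1 µM compound at 37°C in 100 mM phosphate buffer pH 7.4 without NADPH for 30 min. Reactions were quenched with acetonitrile/tinidazole internal standard and analysed by LC-MS/MS. Recovery (%) was taken from the compound/internal standard peak area ratio.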
# [4] = Drug recovery in rat liver microsomes at 1 uM measured after 30 mins by LC-MS/MS analysis; format: ADME, microsome; conditions: liver microsomes, read-out: Drug recovery
# CYP2C9 = CYP2C9 (Homo sapiens, UniProt P11712); test: Reversible inhibition of CYP2C9 in human liver microsomes at 10 uM after 20 mins by in presence of NADPH LC-MS/MS analysis; format: ADME; conditions: liver microsomes
# Chain of CYP2C9 (P11712 whole entry): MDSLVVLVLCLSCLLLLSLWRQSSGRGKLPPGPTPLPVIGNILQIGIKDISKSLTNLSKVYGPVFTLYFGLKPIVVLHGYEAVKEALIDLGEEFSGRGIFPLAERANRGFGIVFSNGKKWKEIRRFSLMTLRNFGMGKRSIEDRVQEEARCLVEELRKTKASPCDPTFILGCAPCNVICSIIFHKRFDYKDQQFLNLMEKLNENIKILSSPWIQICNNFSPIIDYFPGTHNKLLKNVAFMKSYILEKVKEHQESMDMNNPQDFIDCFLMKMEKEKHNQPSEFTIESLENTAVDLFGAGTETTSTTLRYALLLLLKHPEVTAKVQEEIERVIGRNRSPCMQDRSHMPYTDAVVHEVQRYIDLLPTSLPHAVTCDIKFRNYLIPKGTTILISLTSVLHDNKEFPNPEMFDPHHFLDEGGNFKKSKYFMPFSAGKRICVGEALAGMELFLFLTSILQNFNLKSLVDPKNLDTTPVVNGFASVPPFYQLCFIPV
# CYP3A4 = CYP3A4 (Homo sapiens, UniProt P08684); test: Reversible inhibition of CYP3A4 in human liver microsomes at 10 uM after 20 mins in presence of NADPH by LC-MS/MS analysis; format: ADME; conditions: liver microsomes
# Chain of CYP3A4 (P08684 whole entry): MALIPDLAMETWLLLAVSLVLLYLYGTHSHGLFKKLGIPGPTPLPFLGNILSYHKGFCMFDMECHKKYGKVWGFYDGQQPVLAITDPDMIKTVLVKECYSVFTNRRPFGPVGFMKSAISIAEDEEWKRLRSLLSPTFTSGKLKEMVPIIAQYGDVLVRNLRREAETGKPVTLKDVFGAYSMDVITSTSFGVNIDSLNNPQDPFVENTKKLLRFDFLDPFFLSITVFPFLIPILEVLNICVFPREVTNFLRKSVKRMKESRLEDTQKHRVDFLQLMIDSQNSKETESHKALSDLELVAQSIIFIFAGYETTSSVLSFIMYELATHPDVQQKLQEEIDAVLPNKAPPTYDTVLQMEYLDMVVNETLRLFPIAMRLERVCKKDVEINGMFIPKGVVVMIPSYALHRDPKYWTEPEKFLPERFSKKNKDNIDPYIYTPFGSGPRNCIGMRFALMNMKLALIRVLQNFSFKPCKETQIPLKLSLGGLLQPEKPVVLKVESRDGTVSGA
# CYP2D6 = CYP2D6 (Homo sapiens, UniProt P10635); test: Reversible inhibition of CYP2D6 in human liver microsomes at 10 uM after 20 mins in presence of NADPH by LC-MS/MS analysis; format: ADME; conditions: liver microsomes
# Chain of CYP2D6 (P10635 whole entry): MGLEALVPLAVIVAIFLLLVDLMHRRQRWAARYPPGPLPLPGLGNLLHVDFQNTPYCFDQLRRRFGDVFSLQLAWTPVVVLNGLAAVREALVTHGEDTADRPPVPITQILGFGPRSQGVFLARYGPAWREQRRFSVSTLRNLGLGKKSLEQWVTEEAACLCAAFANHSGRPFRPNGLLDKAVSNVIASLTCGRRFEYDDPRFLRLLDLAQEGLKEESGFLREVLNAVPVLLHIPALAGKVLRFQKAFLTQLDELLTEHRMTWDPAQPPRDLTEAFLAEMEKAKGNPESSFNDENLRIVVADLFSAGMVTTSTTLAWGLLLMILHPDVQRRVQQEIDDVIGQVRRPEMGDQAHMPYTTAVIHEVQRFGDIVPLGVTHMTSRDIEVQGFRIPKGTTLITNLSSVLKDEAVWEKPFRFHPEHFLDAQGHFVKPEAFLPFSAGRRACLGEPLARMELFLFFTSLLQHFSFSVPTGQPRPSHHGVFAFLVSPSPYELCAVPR
# CYP1A2 = biological target: T1, CYP1A2 (Homo sapiens, UniProt P05177); test: Reversible inhibition of CYP1A2 in human liver microsomes at 10 uM after 20 mins in presence of NADPH by LC-MS/MS analysis; format: ADME
# T1 sequence (P05177 whole entry): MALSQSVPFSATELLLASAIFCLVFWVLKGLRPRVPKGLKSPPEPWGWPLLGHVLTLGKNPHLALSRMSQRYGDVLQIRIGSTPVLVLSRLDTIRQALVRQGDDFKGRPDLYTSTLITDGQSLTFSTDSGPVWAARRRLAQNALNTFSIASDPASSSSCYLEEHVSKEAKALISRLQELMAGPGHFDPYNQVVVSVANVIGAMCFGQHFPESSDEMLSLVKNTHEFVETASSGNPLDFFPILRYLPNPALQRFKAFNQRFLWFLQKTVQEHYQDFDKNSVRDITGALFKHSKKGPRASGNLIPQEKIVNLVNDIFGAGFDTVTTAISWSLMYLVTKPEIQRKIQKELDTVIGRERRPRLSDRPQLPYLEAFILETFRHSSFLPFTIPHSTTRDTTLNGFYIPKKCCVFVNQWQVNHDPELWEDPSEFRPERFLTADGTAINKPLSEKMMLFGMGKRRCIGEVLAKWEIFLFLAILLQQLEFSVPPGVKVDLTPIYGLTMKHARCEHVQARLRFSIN
# Cytochrome P450 3A4 = Cytochrome P450 3A4 (Homo sapiens, UniProt P08684); test: Time dependent irreversible inhibition of CYP3A4 in human liver microsomes at 10 uM preincubated with compound followed by NADPH addition by LC-MS/MS analysis; format: ADME; conditions: microsomes, 10 µM
# Chain of Cytochrome P450 3A4 (P08684 whole entry): as the sequence (P08684 whole entry) above
# Procedure, shortened: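 HLM (0.2 mg/ml) with 10 µM compound were preincubated 0, 5, 10 or 20 min at 37°C with 1 mM NADPH or PBS. Substrate cocktail (halved concentrations) plus NADPH was then added for 10 min. Metabolites were measured by LC-MS/MS. Kobs is the slope of relative activity versus preincubation time.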
# [5] = Drug recovery in monkey liver microsomes at 1 uM measured after 30 mins by LC-MS/MS analysis
# [6] = Intrinsic clearance in monkey liver microsomes assessed per mg protein at 1 uM preincubated for 5 mins followed by NADPH addition measured after 5 to 30 mins by LC-MS/MS analysis; conditions: liver microsomes; read-out: CLH
# [7] = biological target: Hepatocyte growth factor receptor (Homo sapiens, UniProt P08581); test: Inhibition of c-MET (unknown origin) using TK substrate-biotin peptide as substrate preincubated for 5 to 10 mins followed by ATP addition measured after 30 mins by HTRF assay
# Chain of Hepatocyte growth factor receptor (P08581 whole entry): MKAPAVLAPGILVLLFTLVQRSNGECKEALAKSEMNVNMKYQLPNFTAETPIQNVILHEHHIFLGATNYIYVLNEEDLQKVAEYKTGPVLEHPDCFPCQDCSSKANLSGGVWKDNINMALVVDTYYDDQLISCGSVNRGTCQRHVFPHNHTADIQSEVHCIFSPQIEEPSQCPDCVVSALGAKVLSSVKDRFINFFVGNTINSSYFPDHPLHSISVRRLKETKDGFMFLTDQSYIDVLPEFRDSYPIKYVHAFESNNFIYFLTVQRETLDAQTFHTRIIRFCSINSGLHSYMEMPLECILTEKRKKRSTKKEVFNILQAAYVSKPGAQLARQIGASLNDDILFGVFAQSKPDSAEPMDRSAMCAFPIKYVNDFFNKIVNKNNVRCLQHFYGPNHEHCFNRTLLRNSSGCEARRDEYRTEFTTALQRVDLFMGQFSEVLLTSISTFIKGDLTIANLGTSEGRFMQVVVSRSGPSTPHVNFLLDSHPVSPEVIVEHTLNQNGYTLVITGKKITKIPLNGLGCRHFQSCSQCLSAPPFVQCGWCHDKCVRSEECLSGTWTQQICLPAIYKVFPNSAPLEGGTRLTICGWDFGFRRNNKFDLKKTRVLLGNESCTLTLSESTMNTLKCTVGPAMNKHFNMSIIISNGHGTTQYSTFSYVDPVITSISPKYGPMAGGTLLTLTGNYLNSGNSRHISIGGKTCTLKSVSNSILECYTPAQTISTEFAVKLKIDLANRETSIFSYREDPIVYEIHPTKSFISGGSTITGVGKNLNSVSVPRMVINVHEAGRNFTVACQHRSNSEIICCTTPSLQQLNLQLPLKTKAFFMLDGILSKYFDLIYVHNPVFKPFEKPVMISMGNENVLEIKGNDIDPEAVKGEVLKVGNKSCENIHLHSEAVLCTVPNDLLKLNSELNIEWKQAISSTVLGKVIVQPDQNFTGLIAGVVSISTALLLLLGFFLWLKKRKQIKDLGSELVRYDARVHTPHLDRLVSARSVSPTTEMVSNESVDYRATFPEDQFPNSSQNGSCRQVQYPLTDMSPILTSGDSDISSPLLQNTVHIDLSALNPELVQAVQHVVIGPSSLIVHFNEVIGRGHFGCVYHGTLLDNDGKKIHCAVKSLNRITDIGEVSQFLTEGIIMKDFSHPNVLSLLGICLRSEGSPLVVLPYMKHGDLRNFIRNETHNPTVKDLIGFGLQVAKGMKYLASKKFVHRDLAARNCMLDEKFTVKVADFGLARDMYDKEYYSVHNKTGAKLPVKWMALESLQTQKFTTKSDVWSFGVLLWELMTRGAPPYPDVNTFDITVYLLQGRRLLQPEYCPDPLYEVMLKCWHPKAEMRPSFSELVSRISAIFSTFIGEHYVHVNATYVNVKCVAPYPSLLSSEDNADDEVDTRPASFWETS
# Rattus norvegicus = test: (§2) Oral bioavailability in Sprague-Dawley rat plasma at 6 mg/kg by UPLC-MS/MS analysis; format: ADME, organism-based; conditions: in vivo
# Procedure, shortened: (§3)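 Male Sprague-Dawley rats (180-220 g) were fasted overnight with free access to water. Dosing was intravenous (n=2) or oral at 6 mg/kg (n=3). Heparinized blood was drawn from 0 to 1440 min. Plasma was frozen at -20°C, then precipitated with acetonitrile containing internal standard, centrifuged and analysed by UPLC-MS/MS.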
# [8] = as §2; format: ADME, organism-based; conditions: Sprague-Dawley, plasma; procedure, shortened: as §3
# Chain of CYP2C19 (P33261 whole entry): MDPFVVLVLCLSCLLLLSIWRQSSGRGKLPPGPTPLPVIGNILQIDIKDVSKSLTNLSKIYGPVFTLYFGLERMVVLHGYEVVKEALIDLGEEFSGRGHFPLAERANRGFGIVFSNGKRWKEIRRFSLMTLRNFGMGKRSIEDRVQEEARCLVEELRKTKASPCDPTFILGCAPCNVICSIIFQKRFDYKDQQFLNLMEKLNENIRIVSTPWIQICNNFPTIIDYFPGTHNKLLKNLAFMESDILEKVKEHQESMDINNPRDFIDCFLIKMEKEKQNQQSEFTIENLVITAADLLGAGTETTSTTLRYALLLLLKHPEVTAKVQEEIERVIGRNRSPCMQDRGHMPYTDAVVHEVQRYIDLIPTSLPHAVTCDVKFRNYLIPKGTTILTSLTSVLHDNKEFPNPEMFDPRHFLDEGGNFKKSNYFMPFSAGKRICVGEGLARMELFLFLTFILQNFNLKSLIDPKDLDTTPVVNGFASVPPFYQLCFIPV
"inhibition at 20 min, 10 µM (CYP2C19)","IC50 (NCI-H1993; Homo sapiens, NCI-H1993, 72 h)","IC50 (SNU-5; Homo sapiens, SNU-5, 72 h)",microsomal CLint at 1 µM [1],microsomal CLint at 1 µM [2],"remaining at 0.5 h, 1 µM [3]","remaining at 0.5 h, 1 µM [4]","inhibition at 20 min, 10 µM (CYP2C9)","inhibition at 20 min, 10 µM (CYP3A4)","inhibition at 20 min, 10 µM (CYP2D6)","inhibition at 20 min, 10 µM (CYP1A2)",TDI (Cytochrome P450 3A4),"remaining at 0.5 h, 1 µM [5]",microsomal CLint at 1 µM [6],IC50 [7],IC50 (NCI-H1993; nci-h1993),IC50 (SNU-5; snu-5),F (Rattus norvegicus),bioavailability [8],SMILES
< 50%,0.9 nM,1.7 nM,5 µL/min/mg,34 µL/min/mg,101%,103%,< 50%,< 50%,< 50%,< 50%,Active,65%,11 µL/min/mg,,,,,,CC(c1cc2cc(-c3cnn(C)c3)cnc2cc1F)n1nnc2ncc(-c3cnn(C)c3)nc21 (stereo unspecified)
< 50%,0.4 nM,0.4 nM,11 µL/min/mg,12 µL/min/mg,97%,94%,< 50%,< 50%,< 50%,< 50%,Active,99%,50 µL/min/mg,,,,,,CC(c1c(F)cc2ncc(-c3cnn(C)c3)cc2c1F)n1nnc2ncc(-c3ccc(C(N)=O)c(F)c3)nc21 (stereo unspecified)
,,,,,,,,,,,,,,0.68 nM,0.7 nM,0.8 nM,8.6%,,"CC(c1cc2cc(-c3cnn(C)c3)cnc2cc1F)n1nnc2ncc(-c3cnn(CCO)c3)nc21 (single isomer, unassigned; enantiomer 1)"
,0.6 nM,,,,,,,,,,,,,0.48 nM,,0.6 nM,,8.8%,"CC(c1cc2cc(-c3cnn(C)c3)cnc2cc1F)n1nnc2ncc(-c3cnn(CCO)c3)nc21 (single isomer, unassigned; enantiomer 2)"
